pIC50: −log10 of the molar value. Values after ≈ are worked out from the molar mass of the structure shown. Active and inactive are the calls of the source. The rule behind the calls is not given here.
How the values were obtained:
[1] = Cytotoxicity against human BC1 cells; assay type: functional; settings: read-out: ED50 (the source's name)
[2] = system: Lu1; experiment: Cytotoxicity against human Lu1 cells; assay type: functional; settings: read-out: ED50 (the source's name)
[3] = system: Col2; experiment: Cytotoxicity against human Col2 cells; assay type: functional; settings: read-out: ED50 (the source's name)
[4] = system: KB; experiment: Cytotoxicity against human KB cells; assay type: functional; settings: read-out: ED50 (the source's name)
[5] = Cytotoxicity against human multidrug-resistant KBV1 cells in presence of vinblastin; assay type: functional; settings: KB-V1, read-out: ED50 (the source's name)
[6] = Cytotoxicity against human multidrug-resistant KBV1 cells in absence of vinblastin; assay type: functional; settings: KB-V1, read-out: ED50 (the source's name)
[7] = system: LNCaP; experiment: Cytotoxicity against human LNCAP cells; assay type: functional; settings: read-out: ED50 (the source's name)
[8] = system: SW626; experiment: Cytotoxicity against human SW626 cells; assay type: functional; settings: read-out: ED50 (the source's name)
[9] = Cytotoxicity against human multidrug-resistant SKVLB1 cells; assay type: functional, cell-based
[10] = system: SK-OV-3; experiment: Cytotoxicity against human SKOV3 cells; assay type: functional, cell-based
[11] = Cytotoxicity against human multidrug-resistant SKVLB1 cells in presence of adriamycin; assay type: functional, cell-based
[12] = system: LOX IMVI; experiment: Increase in DINIB-induced cytotoxicity against human LOXIMVI at 0.8 to 12.5 ug/mL; assay type: functional, cell-based
Summary of the method: (§1)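 Modulator dose ranges were chosen to give full dose–response curves and were combined with DINIB, an MDR-substrate cytotoxic agent, at nontoxic modulator concentrations. 5-Fluorouracil, a non-MDR agent, served as the negative-control drug. MDR1 expression and function: HCT-15 and UO-31 high, CAKI-1 moderate, LOX IMVI none (no MDR phenotype). The read-out was enhancement of DINIB growth inhibition.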

[13] = biological target: T1, ATP-dependent translocase ABCB1 (Homo sapiens, UniProt P08183); experiment: Modulation of P-gp in human HCT15 cells assessed as increase in DINIB-induced cytotoxicity at 0.2 to 12.5 ug/mL; assay type: cell-based; settings: hct-15; summary of the method: as §1
T1 sequence (P08183 whole entry): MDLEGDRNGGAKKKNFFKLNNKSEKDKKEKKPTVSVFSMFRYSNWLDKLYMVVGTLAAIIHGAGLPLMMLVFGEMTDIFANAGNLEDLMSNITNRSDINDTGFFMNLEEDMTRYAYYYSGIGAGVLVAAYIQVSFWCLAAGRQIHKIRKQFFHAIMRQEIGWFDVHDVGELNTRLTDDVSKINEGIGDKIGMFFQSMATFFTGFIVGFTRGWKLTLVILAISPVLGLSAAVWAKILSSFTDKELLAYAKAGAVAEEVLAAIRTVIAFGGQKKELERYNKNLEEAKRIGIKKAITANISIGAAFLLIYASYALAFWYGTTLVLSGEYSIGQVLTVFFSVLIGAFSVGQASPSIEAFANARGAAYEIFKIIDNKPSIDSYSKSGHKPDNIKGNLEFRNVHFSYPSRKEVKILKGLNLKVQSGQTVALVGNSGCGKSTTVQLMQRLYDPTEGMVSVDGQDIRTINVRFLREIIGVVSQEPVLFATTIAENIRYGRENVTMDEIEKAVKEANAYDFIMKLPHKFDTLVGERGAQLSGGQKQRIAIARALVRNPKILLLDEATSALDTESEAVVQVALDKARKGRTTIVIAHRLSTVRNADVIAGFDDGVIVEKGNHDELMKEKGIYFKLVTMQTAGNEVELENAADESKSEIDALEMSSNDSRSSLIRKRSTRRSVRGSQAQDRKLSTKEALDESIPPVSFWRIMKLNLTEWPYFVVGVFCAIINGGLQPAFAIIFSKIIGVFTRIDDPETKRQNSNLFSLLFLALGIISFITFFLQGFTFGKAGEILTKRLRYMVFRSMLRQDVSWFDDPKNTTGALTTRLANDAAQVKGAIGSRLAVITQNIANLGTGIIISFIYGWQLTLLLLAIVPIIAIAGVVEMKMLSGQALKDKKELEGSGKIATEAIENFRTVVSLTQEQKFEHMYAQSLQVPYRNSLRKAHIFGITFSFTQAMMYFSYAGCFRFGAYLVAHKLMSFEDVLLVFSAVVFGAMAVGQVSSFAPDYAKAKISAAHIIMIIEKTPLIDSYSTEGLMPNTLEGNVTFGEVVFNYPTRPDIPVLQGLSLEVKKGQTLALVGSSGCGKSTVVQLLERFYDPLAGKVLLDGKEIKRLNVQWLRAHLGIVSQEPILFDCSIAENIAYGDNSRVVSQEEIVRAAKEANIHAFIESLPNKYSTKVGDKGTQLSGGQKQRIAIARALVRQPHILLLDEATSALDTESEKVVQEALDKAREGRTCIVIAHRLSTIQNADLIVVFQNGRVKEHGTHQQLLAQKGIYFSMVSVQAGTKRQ

[14] = biological target: T1, ATP-dependent translocase ABCB1; experiment: Modulation of P-gp in human CAKI1 cells assessed as increase in DINIB-induced cytotoxicity at 0.2 to 12.5 ug/mL; assay type: cell-based; settings: caki-1; summary of the method: as §1
[15] = biological target: T1, ATP-dependent translocase ABCB1; experiment: Modulation of P-gp in human UO31 cells assessed as increase in DINIB-induced cytotoxicity at 0.2 to 12.5 ug/mL; assay type: cell-based; settings: uo-31; summary of the method: as §1
[16] = system: LOX IMVI; experiment: Increase in DINIB-induced cytotoxicity against human LOXIMVI at 0.2 to 12.5 ug/mL; assay type: functional, cell-based; summary of the method: as §1
[17] = biological target: T1, ATP-dependent translocase ABCB1; experiment: Modulation of P-gp in human HCT15 cells assessed as increase in DINIB-induced cytotoxicity at 0.2 to 3.1 ug/mL; assay type: cell-based; settings: hct-15; summary of the method: as §1
[18] = biological target: T1, ATP-dependent translocase ABCB1; experiment: Modulation of P-gp in human UO31 cells assessed as increase in DINIB-induced cytotoxicity at 0.2 to 3.1 ug/mL; assay type: cell-based; settings: uo-31; summary of the method: as §1
[19] = biological target: T1, ATP-dependent translocase ABCB1; experiment: Modulation of P-gp in human CAKI1 cells assessed as increase in DINIB-induced cytotoxicity at 0.2 to 3.1 ug/mL; assay type: cell-based; settings: caki-1; summary of the method: as §1
[20] = system: LOX IMVI; experiment: Increase in DINIB-induced cytotoxicity against human LOXIMVI at 0.2 to 3.1 ug/mL; assay type: functional, cell-based; summary of the method: as §1
[21] = biological target: T1, ATP-dependent translocase ABCB1; experiment: Modulation of P-gp in human HCT15 cells assessed as increase in DINIB-induced cytotoxicity at 3.1 to 50 ug/mL; assay type: cell-based; settings: hct-15; summary of the method: as §1
[22] = biological target: T1, ATP-dependent translocase ABCB1; experiment: Modulation of P-gp in human UO31 cells assessed as increase in DINIB-induced cytotoxicity at 3.1 to 50 ug/mL; assay type: cell-based; settings: uo-31; summary of the method: as §1
[23] = biological target: T1, ATP-dependent translocase ABCB1; experiment: Modulation of P-gp in human CAKI1 cells assessed as increase in DINIB-induced cytotoxicity at 3.1 to 50 ug/mL; assay type: cell-based; settings: caki-1; summary of the method: as §1
[24] = system: LOX IMVI; experiment: Increase in DINIB-induced cytotoxicity against human LOXIMVI at 3.1 to 50 ug/mL; assay type: functional, cell-based; summary of the method: as §1
[25] = biological target: T1, ATP-dependent translocase ABCB1; experiment: Modulation of P-gp in human HCT15 cells assessed as increase in DINIB-induced cytotoxicity at 1.5 to 25 ug/mL; assay type: cell-based; settings: hct-15
Summary of the method: (§2)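 NCI tumour-panel lines of differing MDR1 expression and function (HCT-15 and UO-31 high, CAKI-1 moderate, LOX IMVI none) were exposed to the MDR-substrate cytotoxin DINIB with or without modulator. 5-Fluorouracil, a non-MDR agent, served as the negative control; verapamil and cyclosporin A were reference modulators. Modulator concentrations spanned full dose–response curves. Maximum escalation of DINIB toxicity was taken at nontoxic modulator concentrations.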

[26] = biological target: T1, ATP-dependent translocase ABCB1; experiment: Modulation of P-gp in human UO31 cells assessed as increase in DINIB-induced cytotoxicity at 1.5 to 25 ug/mL; assay type: cell-based; settings: uo-31; summary of the method: as §2
[27] = biological target: T1, ATP-dependent translocase ABCB1; experiment: Modulation of P-gp in human CAKI1 cells assessed as increase in DINIB-induced cytotoxicity at 1.5 to 25 ug/mL; assay type: cell-based; settings: caki-1; summary of the method: as §2
[28] = system: LOX IMVI; experiment: Increase in DINIB-induced cytotoxicity against human LOXIMVI at 1.5 to 25 ug/mL; assay type: functional, cell-based; summary of the method: as §2

| SMILES | EC50 [1] [µg/mL] | EC50 [2] [µg/mL] | EC50 [3] [µg/mL] | EC50 [4] [µg/mL] | EC50 [5] [µg/mL] | EC50 [6] [µg/mL] | EC50 [7] [µg/mL] | EC50 [8] [µg/mL] | pIC50 [9] | pIC50 [10] | pIC50 [11] | also measured |
| --- | --- | --- | --- | --- | --- | --- | --- | --- | --- | --- | --- | --- |
| COc1cc(C(=O)O[C@H]2C[C@H]3CC[C@@H](C2)N3C)cc(OC)c1OC | > 20 | > 20 | > 20 | > 20 | > 20 | > 20 | > 20 | > 20 | – | – | – | – |
| COc1cc2c(cc1OC)CN(CCc1ccc(NC(=O)c3cccc4c(=O)c5cccc(OC)c5[nH]c34)cc1)CC2 | – | – | – | – | – | – | – | – | 4.85 | 5.09 | 7.70 | – |
| CN1C2C[C@@H](OC(=O)Cc3ccccc3)CC1[C@H](O)[C@@H]2O | > 20 | > 20 | > 20 | > 20 | > 20 | > 20 | > 20 | > 20 | – | – | – | – |
| COc1cc(/C=C/C(=O)O[C@H]2[C@@H](O)[C@@H]3C[C@H](OC(=O)c4cc(OC)c(OC)c(OC)c4)C[C@H]2[N+]3(C)[O-])cc(OC)c1OC (stereo partly specified) | > 20 | > 20 | > 20 | > 20 | > 20 | > 20 | > 20 | > 20 | < 5.00 | < 5.00 | < 5.00 | – |
| COc1ccc(CCN(C)CCCC(C#N)(c2ccc(OC)c(OC)c2)C(C)C)cc1OC (stereo unspecified) | – | – | – | – | – | – | – | – | – | – | – | Activity [12]: Active |
| COc1cccc2c1C(=O)c1c(O)c3c(c(O)c1C2=O)C[C@@](O)(C(=O)CO)C[C@@H]3O[C@H]1C[C@H](N)[C@H](O)[C@H](C)O1 [DOXORUBICIN] | – | – | – | – | – | – | – | – | 5.66 | 8.10 | – | – |
| COc1cc(/C=C/C(=O)O[C@H]2[C@@H](O)[C@@H]3C[C@H](OC(=O)c4cc(OC)c(OC)c(OC)c4)C[C@H]2N3C)cc(OC)c1OC [PERVILLEINE A] | > 20 | > 20 | > 20 | > 20 | 0.3 | > 20 | > 20 | > 20 | < 5.00 | < 5.00 | 6.19 | – |
| COc1cc(/C=C/C(=O)O[C@H]2C[C@@H]3C[C@H](OC(=O)c4cc(OC)c(OC)c(OC)c4)C[C@H]2N3C)cc(OC)c1OC [PERVILLEINE B] | 9.4 (≈ 16.4 µM) | 3.1 (≈ 5.42 µM) | 1.3 (≈ 2.27 µM) | > 20 | 0.1 | 8.8 (≈ 15.4 µM) | 1 (≈ 1.75 µM) | 3.2 (≈ 5.6 µM) | < 5.00 | 5.42 | 6.92 | Activity [13]: Active; Activity [14]: Active; Activity [15]: Active; Activity [16]: inactive |
| COc1cc(/C=C/C(=O)O[C@H]2C[C@H]3C[C@H](OC(=O)/C=C/c4cc(OC)c(OC)c(OC)c4)[C@@H](C2)N3C)cc(OC)c1OC [PERVILLEINE C] | 2.8 (≈ 4.68 µM) | 2.3 (≈ 3.85 µM) | 4.1 (≈ 6.86 µM) | 2.2 (≈ 3.68 µM) | 0.1 | 9 (≈ 15.1 µM) | > 20 | 1.4 (≈ 2.34 µM) | < 5.00 | 5.55 | 7.10 | Activity [17]: Active; Activity [18]: Active; Activity [19]: Active; Activity [20]: inactive |
| COc1cc(/C=C/C(=O)O[C@@H]2C[C@@H]3[C@@H](OC(=O)/C=C/c4cc(OC)c(OC)c(OC)c4)[C@@H](O)[C@H](C2)N3C)cc(OC)c1OC [PERVILLEINE D] | 15 (≈ 24.4 µM) | 15.1 (≈ 24.6 µM) | 4.9 (≈ 7.98 µM) | 11 (≈ 17.9 µM) | 0.2 | 9 (≈ 14.7 µM) | 14.1 (≈ 23 µM) | 6.5 (≈ 10.6 µM) | – | – | – | Activity [21]: Active; Activity [22]: Active; Activity [23]: Active; Activity [24]: inactive |
| COc1cc(/C=C/C(=O)O[C@H]2C[C@@H]3C[C@H](OC(=O)Cc4cccc(O)c4)C[C@H]2N3C)cc(OC)c1OC [PERVILLEINE E] | > 20 | > 20 | 13.4 (≈ 26.2 µM) | 14.7 (≈ 28.7 µM) | 1.9 | > 20 | > 20 | 8.4 (≈ 16.4 µM) | – | – | – | – |
| COc1cc(/C=C/C(=O)O[C@H]2C[C@@H]3C[C@H](OC(=O)Cc4ccccc4)C[C@H]2N3C)cc(OC)c1OC [PERVILLEINE F] | > 20 | > 20 | 4.9 (≈ 9.89 µM) | > 20 | 0.2 | > 20 | > 20 | > 20 | – | – | – | Activity [25]: Active; Activity [26]: Active; Activity [27]: Active; Activity [28]: inactive |

Source: ChEMBL document CHEMBL1156388, “Modulation of the multidrug-resistance phenotype by new tropane alkaloid aromatic esters from Erythroxylum pervillei” (J Nat Prod, 2001)
